Holding throughout (type): functional, organism-based
The test system of one assay is Aspergillus niger. The experiment in a line: Antifungal ativity against Aspergillus niger CECT 2089. Put shortly: (§1)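 Disk diffusion on brain-heart agar plates inoculated with 0.1 ml of 8 h-old fungal cultures grown in CM medium (1% glucose, 0.5% yeast extract, 0.5% malt extract). 5-mm paper disks carrying 1 mg of sample were applied. Plates were held 2 h at 4° for diffusion, then incubated at 28°. Growth-inhibition halo (mm) was read at 18 h.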

The test system of the next assay is Penicillium. The experiment in a line: Antifungal ativity against Penicillium. Summed up: as §1
A further assay has as its system Human alphaherpesvirus 1. The experiment in a line: Antiviral activity against HSV1 at 40 ug/ml.
Assay [1] relates to Vesicular stomatitis virus. Nature of the assay: Antiviral activity against VSV at 40 ug/ml.

Activity calls are given as the source filed them. The calls are words filed in the database; no cut-off is given here.

For `COc1cc(C[C@H]2CO[C@H](c3ccc(O)c(OC)c3)[C@H]2CO)ccc1O`, the outcome (with Aspergillus niger; in the assay with Human alphaherpesvirus 1; in assay [1]) was inactive. For the same molecule, the Growth-inhibition halo result with Penicillium is “inactive”.
In the case of `COc1cc(C[C@H]2[C@H](OC(C)=O)O[C@H](c3ccc(OC(C)=O)c(OC)c3)[C@H]2COC(C)=O)ccc1OC(C)=O`, the outcome (with Human alphaherpesvirus 1; in assay [1]) was inactive.
As for `COc1cc([C@H]2OC[C@H]([C@@H](OC(C)=O)c3ccc(OC(C)=O)c(OC)c3)[C@@H]2COC(C)=O)ccc1OC(C)=O`, the outcome (with Human alphaherpesvirus 1; in assay [1]) was inactive.
As to `COc1cc(C[C@H](COC(C)=O)Oc2ccc(C[C@@H]3[C@@H](Cc4ccc(OC(C)=O)c(OC)c4)CO[C@H]3OC(C)=O)cc2OC)ccc1OC(C)=O`, the outcome (in the assay with Human alphaherpesvirus 1; in assay [1]) was inactive.
On to `COc1cc(C[C@H]2[C@H](OC(C)=O)OC[C@@H]2[C@H](OC(C)=O)c2ccc(OC(C)=O)c(OC)c2)ccc1OC(C)=O`, for which the outcome (with Human alphaherpesvirus 1; in assay [1]) was inactive.
For `COc1cc(C[C@H](CO)Oc2ccc(C[C@H]3C(=O)OC[C@@H]3Cc3ccc(O)c(OC)c3)cc2OC)ccc1O`, the result in the assay on Aspergillus niger was inactive. Moreover, the Growth-inhibition halo entry in the assay on Penicillium was “inactive”.
For `COc1cc(C[C@H]2COC(O)[C@@H]2Cc2ccc(O)c(OC)c2)ccc1O` (some centres undefined), the outcome (with Aspergillus niger; in the assay on Human alphaherpesvirus 1; in assay [1]) was inactive. Besides, the Growth-inhibition halo entry in the assay on Penicillium is “inactive”.
Take `COc1cc(C[C@H]2COC(=O)[C@@H]2Cc2ccc(O)c(OC)c2)ccc1O`: the result (in the assay with Aspergillus niger; with Human alphaherpesvirus 1; in assay [1]) was inactive. Moreover, the Growth-inhibition halo entry with Penicillium was “inactive”.
Regarding `COc1cc([C@H]2OC[C@H]([C@H](OC(C)=O)c3ccc(OC(C)=O)c(OC)c3)[C@@H]2COC(C)=O)ccc1OC(C)=O`, the outcome (in the assay with Human alphaherpesvirus 1; in assay [1]) was inactive.

Source of the values: ChEMBL document CHEMBL1149071, “Lignans from the wood of Abies pinsapo” (J Nat Prod, 1994).
